Measured values taken from publication PMC4002122 (Chemical Research in Toxicology, 2014).

Experiments:
Type in all cases: in vitro ADME
Conditions in all cases: 250 μM substrate, 5 μg protein, 60 min, 37 °C
UGT1A1 = target: T1, UGT1A1 (Homo sapiens, UniProt P22309); assay: Screening of recombinant UGT1A1 for glucuronidation activity
T1 sequence (P22309 26-533): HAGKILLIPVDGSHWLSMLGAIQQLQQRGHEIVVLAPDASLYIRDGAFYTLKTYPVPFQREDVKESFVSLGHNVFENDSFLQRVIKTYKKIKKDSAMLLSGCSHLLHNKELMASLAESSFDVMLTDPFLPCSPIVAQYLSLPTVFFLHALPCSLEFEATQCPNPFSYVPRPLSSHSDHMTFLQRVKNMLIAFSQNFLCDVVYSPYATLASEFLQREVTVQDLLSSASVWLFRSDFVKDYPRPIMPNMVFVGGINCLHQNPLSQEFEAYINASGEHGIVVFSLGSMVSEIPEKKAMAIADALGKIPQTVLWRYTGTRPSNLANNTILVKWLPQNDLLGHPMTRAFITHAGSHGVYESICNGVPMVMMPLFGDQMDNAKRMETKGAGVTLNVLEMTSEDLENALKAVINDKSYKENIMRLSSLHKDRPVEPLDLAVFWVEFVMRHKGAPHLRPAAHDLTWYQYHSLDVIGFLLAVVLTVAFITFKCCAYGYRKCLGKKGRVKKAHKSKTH
Procedure, shortened: (§1)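 UGT1A1, 1A3, 1A4 and 1A6–1A10 were His-tagged and expressed in baculovirus-infected Sf9 cells; UGT2B4, 2B7, 2B15 and 2B17 were commercial membranes run per supplier protocol. 5 μg membrane protein with 250 μM substrate, 2 mM UDP-GlcUA, Tris–HCl pH 7.4, MgCl2, saccharolactone, 2% DMSO; 37 °C, 60 min; no-substrate controls. Products measured by HPLC-UV/vis; β-glucuronidase hydrolysis separated O- from carboxyl glucuronides.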

UGT1A6 = target: T2, UGT1A6 (Homo sapiens, UniProt P19224); assay: Screening of recombinant UGT1A6 for glucuronidation activity
T2 sequence (P19224 27-532): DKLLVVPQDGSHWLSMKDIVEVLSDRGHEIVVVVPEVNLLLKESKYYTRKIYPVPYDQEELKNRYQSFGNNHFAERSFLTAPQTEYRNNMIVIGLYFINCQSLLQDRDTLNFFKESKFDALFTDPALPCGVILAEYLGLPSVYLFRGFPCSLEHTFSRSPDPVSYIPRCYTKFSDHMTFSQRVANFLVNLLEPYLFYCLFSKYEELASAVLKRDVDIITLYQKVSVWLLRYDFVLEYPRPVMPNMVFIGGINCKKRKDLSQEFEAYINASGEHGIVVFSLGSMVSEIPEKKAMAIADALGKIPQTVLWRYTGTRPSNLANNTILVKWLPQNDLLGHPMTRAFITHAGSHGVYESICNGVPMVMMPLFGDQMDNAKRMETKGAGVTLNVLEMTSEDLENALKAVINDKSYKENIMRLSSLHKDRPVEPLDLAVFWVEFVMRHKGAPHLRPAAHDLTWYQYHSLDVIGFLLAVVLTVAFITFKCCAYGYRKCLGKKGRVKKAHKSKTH
Procedure, shortened: as §1

UGT1A7 = target: T3, UGT1A7 (Homo sapiens, UniProt Q9HAW7); assay: Screening of recombinant UGT1A7 for glucuronidation activity
T3 sequence (Q9HAW7 26-530): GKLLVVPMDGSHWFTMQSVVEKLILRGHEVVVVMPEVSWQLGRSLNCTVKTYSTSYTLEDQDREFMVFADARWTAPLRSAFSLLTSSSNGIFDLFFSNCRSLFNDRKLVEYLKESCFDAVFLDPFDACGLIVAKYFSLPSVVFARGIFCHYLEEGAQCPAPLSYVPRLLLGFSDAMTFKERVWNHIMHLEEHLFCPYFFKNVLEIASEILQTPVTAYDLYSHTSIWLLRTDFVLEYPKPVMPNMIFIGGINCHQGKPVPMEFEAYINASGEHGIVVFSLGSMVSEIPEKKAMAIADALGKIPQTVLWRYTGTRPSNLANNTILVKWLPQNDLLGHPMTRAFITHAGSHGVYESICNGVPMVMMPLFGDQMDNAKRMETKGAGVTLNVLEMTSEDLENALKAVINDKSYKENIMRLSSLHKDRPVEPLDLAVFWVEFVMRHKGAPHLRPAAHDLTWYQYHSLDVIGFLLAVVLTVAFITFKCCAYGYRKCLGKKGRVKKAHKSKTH
Procedure, shortened: as §1

UGT1A8 = target: T4, UGT1A8 (Homo sapiens, UniProt Q9HAW9); assay: Screening of recombinant UGT1A8 for glucuronidation activity
T4 sequence (Q9HAW9 26-530): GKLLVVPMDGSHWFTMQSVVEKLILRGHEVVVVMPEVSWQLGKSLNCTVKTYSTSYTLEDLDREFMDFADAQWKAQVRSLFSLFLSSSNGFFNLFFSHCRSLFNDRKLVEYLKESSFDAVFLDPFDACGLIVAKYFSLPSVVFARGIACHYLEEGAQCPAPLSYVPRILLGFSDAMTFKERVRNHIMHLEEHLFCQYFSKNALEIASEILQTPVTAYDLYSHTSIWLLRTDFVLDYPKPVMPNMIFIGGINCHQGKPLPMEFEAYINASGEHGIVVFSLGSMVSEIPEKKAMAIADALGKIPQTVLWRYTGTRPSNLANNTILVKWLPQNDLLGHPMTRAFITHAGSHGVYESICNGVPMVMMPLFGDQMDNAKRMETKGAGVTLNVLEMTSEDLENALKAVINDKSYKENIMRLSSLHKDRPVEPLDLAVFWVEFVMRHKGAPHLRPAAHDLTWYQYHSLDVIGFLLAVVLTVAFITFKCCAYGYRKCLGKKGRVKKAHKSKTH
Procedure, shortened: as §1

UGT1A10 = target: T5, UGT1A10 (Homo sapiens, UniProt Q9HAW8); assay: Screening of recombinant UGT1A10 for glucuronidation activity
T5 sequence (Q9HAW8 26-530): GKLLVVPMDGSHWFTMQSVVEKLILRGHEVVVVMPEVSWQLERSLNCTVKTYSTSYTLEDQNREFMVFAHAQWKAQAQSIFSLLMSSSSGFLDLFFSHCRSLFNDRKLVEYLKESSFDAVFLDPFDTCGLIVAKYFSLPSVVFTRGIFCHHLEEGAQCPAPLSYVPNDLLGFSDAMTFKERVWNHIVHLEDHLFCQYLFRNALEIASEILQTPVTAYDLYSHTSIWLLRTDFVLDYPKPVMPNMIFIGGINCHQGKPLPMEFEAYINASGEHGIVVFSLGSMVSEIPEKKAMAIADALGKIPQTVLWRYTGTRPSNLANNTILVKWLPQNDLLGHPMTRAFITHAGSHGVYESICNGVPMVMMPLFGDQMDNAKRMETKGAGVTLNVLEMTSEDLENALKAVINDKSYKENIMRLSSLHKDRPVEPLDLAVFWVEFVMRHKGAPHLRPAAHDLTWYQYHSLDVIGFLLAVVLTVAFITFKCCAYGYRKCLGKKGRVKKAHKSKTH
Procedure, shortened: as §1

| glucuronidation activity (glucuronide formed) (UGT1A1) | glucuronidation activity (glucuronide formed) (UGT1A6) | glucuronidation activity (glucuronide formed) (UGT1A7) | glucuronidation activity (glucuronide formed) (UGT1A8) | glucuronidation activity (glucuronide formed) (UGT1A10) | Compound |
| --- | --- | --- | --- | --- | --- |
| No activity | No activity | No activity | No activity | No activity | COc1cc(/C=C/c2cc([N+](=O)[O-])c(O)c([N+](=O)[O-])c2)cc(OC)c1 [DNR-1, (E)-4-(3,5-dimethoxystyryl)-2,6-dinitrophenol] |
| only the carboxyl metabolite | not active | only the hydroxyl metabolite | only the hydroxyl metabolite | only the hydroxyl metabolite | COc1ccc(/C=C(/C(=O)O)c2cc(OC)c(OC)c(OC)c2)cc1O [NI-12a, (E)-3-(3-hydroxy-4-methoxyphenyl)-2-(3,4,5-trimethoxyphenyl)acrylic acid] |

| Compound | glucuronidation activity (glucuronide formed) (UGT1A1) | glucuronidation activity (glucuronide formed) (UGT1A6) | glucuronidation activity (glucuronide formed) (UGT1A7) | glucuronidation activity (glucuronide formed) (UGT1A8) | glucuronidation activity (glucuronide formed) (UGT1A10) |
| --- | --- | --- | --- | --- | --- |
| COc1ccc(C=Cc2cc(OC)cc(OC)c2/C=N/O)cc1 [NI-ST-05, (E)-2,4-dimethoxy-6-(4-methoxystyryl)benzaldehyde oxime] | catalyzed the formation of the C=N–O-glucuronide | inactive | inactive | inactive | catalyzed the formation of the C=N–O-glucuronide |
